Compound activity: PubChem, several laboratories
In the library only some 4.8% were active in any assay of this set; here they are far more common.
PAFAH1B2 FP inh = blocks human PAF acetylhydrolase 1b catalytic subunit 2. P68402. recombinant PAFAH1B2, FP-rhodamine activity probe, fluorescence polarization. inhibition, % at 3.39 µM. 340,000 tested, 1.2% active. AID 492953;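 active means inhibition above the mean of all tested compounds plus 3 SD, cut at about 24% in these data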
Target sequence (P68402 whole entry, looked up): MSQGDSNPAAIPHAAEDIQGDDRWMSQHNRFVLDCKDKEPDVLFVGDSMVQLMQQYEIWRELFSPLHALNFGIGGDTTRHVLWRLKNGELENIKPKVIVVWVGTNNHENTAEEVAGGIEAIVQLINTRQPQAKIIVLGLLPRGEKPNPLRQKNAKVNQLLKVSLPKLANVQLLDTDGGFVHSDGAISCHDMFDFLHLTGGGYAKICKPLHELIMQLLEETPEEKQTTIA
PAFAH1B3 FP inh = blocks human PAF acetylhydrolase 1B catalytic subunit 3. inhibition, % at 3.39 µM. 340,000 tested, 0.28% active. recombinant PAFAH1B3, FP-rhodamine probe, fluorescence polarization. AID 492972. Q15102;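 active means inhibition above the screen-wide average of all tested compounds plus 3 SD, cut at about 25% in these data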
Target sequence (Q15102 whole entry, looked up): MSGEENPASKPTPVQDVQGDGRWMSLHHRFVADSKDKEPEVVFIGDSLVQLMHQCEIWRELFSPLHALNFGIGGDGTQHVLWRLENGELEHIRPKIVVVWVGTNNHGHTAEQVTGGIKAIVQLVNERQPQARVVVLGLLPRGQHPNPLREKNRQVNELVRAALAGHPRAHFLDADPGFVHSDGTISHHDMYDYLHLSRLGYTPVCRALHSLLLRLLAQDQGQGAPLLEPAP
GRIN3A LBD mod = modulators (binders) of human NR3A ligand-binding domain; NR3A LBD differential scanning fluorimetry, Tm shift; 0% = protein alone, 100% = glycine-bound protein; Tm shift relative to glycine control, % at 25 µM; 340,000 tested, 2.5% active;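 active means melting temperature shift of at least 10% of the positive control shift, at one fixed dose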
UCH37 inh = blocks the human deubiquitinase UCH37. Q9Y5K5. 330,000 tested, 0.33% active. inhibition, % (concentration not given with the values). purified proteasome/UCH37, Ub-AMC cleavage fluorescence;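 active means mean inhibition over replicate wells above about 20%, limit read from the data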
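Schedule: 30 min plus 25 min, room temperature / Material: human UCH37 within purified proteasomes / Technique: AMC fluorescence intensity at 355/460 nm / Buffer or medium: pH 7.4 Tris-HCl (50 mM) with ovalbumin, ATP-MgCl2, DTT / Controls: wells without proteasome as full block, compound-free enzyme plus substrate as uninhibited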
PAFAH2 inh = inhibitors of human PAFAH2; recombinant PAFAH2, FP-rhodamine activity probe, fluorescence polarization; inhibition, % at 3.39 µM; 340,000 tested, 0.99% active;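 active means inhibition above the mean over all tested compounds plus 3 SD, cut at about 30% in these data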;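 further: inhibitors block probe labeling of enzyme so polarization drops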
pPAFAH FP inh = inhibitors of human plasma PAF acetylhydrolase (pPAFAH). 330,000 tested, 1.5% active. Q13093. recombinant pPAFAH, FP-rhodamine probe fluorescence polarization. AID 463082. inhibition, % at 3.39 µM;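 active means inhibition above the mean inhibition across the screen plus 3 SD, cut at about 25% in these data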;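 further: inhibitors block binding of the rhodamine activity-based probe so polarization drops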
Large screens that a line does not name were inactive.

CC(CC(=O)Nc1ccc2c(c1)OCCO2)=NNC(=O)COc1ccc(Cl)c(C)c1	none (no result: PAFAH1B2 FP inh, PAFAH1B3 FP inh, GRIN3A LBD mod, PAFAH2 inh, pPAFAH FP inh)
Cn1c(SCCS(=O)(=O)c2ccc(Cl)cc2)nnc1-c1ccccc1	none
COc1ccc(OCC(=O)NN=Cc2ccsc2)cc1	none (no result: PAFAH1B2 FP inh, PAFAH1B3 FP inh, GRIN3A LBD mod, PAFAH2 inh, pPAFAH FP inh)
CC1(c2nnc(Cc3ccccc3)o2)CC(c2ccc(Cl)cc2)=NO1 (centres undefined)	UCH37 inh 28
CC(C)(C)c1ccc(C(=O)Nc2nnc(Cc3c[nH]c4ccccc34)s2)cc1	GRIN3A LBD mod 26
CCOC(=O)c1nc(Nc2ccc(OC)cc2)c2ccccc2n1	none
O=C(N/N=C/c1cccc([N+](=O)[O-])c1)c1cc(-c2ccc3c(c2)OCO3)n[nH]1	GRIN3A LBD mod 29 (no result: UCH37 inh)
O=C(O)c1ccc(N/N=C/C2=C(N3CCOCC3)C(=C\c3ccccc3)/CC2)cc1	pPAFAH FP inh 28 (no result: UCH37 inh)
CC(C)(C)c1csc(NC(=O)c2cccs2)n1	none
CCN1C(=O)[C@H]2[C@H]3[C@H](O)[C@H](O)CC(=NOC[C@@H](C)[C@H](OCc4ccccc4)C(C)C)[C@@H]3CC[C@H]2C1=O	none (no result: PAFAH1B2 FP inh, PAFAH1B3 FP inh, GRIN3A LBD mod, PAFAH2 inh, pPAFAH FP inh)
COc1ccc(C(=O)Nc2ccc(NC(=O)c3ccccc3OC)nc2)cc1	GRIN3A LBD mod 25
COc1cc(OC)c(C=NNC(=O)COc2cccc3cccnc23)c(OC)c1	none (no result: PAFAH1B2 FP inh, PAFAH1B3 FP inh, GRIN3A LBD mod, PAFAH2 inh, pPAFAH FP inh)
CSc1nc(N)nc(SCC(=O)Nc2cccc(F)c2)c1C#N	GRIN3A LBD mod 26.3
Cc1cccc(-c2cc(C(=O)Nc3ccncc3)c3ccccc3n2)c1	none (no result: pPAFAH FP inh)
COc1ccccc1N(C(C)=O)c1nc(C)cc(C)c1C#N	GRIN3A LBD mod 18.7
Cc1ccc(S(=O)(=O)/N=C2/NC(=O)/C(=C/c3ccccn3)S2)cc1	none
CC(=NNC(=O)c1cccc(S(=O)(=O)N2CCOCC2)c1)c1ccc(OC(F)F)cc1	none (no result: PAFAH1B2 FP inh, PAFAH1B3 FP inh, GRIN3A LBD mod, PAFAH2 inh, pPAFAH FP inh)
CSC(=Nc1ccccc1)C(C#N)c1nc2ccccc2[nH]1 (centres undefined)	pPAFAH FP inh 31.2
CC(/C=C/c1ccco1)=NNC(=O)C(O)c1ccccc1 (centres undefined)	none (no result: PAFAH1B2 FP inh, PAFAH1B3 FP inh, GRIN3A LBD mod, PAFAH2 inh, pPAFAH FP inh)
NC(=O)C(N=Nc1ccccc1)=NNc1ccccc1	none (no result: PAFAH1B2 FP inh, PAFAH1B3 FP inh, GRIN3A LBD mod, PAFAH2 inh, pPAFAH FP inh)
O=C(CCNC(=O)c1ccco1)NCCN1C(=O)S/C(=C\c2ccc(F)cc2)C1=O	none
O=C(N/N=C/c1ccccc1)c1cc(-c2ccc3c(c2)OCO3)n[nH]1	GRIN3A LBD mod 26 (no result: UCH37 inh)
O=C(COC(=O)c1ccc2ccccc2n1)Nc1ncc(C(F)(F)F)cc1Cl	pPAFAH FP inh 26
Cc1ccc(S(=O)(=O)c2nc(Nc3ccccc3)sc2Cl)cc1	none (no result: pPAFAH FP inh)
COc1cccc2sc(Nc3nc(-c4cc5ccccc5oc4=O)cs3)nc12	GRIN3A LBD mod 19.8
COc1ccc(NS(=O)(=O)c2ccc(Cl)c(NC(=O)c3cccnc3Cl)c2)cc1	pPAFAH FP inh 30
Nc1c(/C=C2/C=CC(=O)C(O)=C2)c(=O)nc2sc(CC(=O)N3CCCCC3)nn12	PAFAH1B2 FP inh 54.3, PAFAH2 inh 34.5, pPAFAH FP inh 31.5
COc1ccc2oc(=O)c(-c3csc(Nc4cccc(O)c4)n3)cc2c1	PAFAH1B2 FP inh 39.6, PAFAH1B3 FP inh 29.0, GRIN3A LBD mod 27.2
Cc1onc(-c2ccccc2)c1CNC(=O)Nc1ccc(C(F)(F)F)cc1	GRIN3A LBD mod 10.9 (no result: PAFAH1B2 FP inh, PAFAH1B3 FP inh, PAFAH2 inh)
COc1ccc(/C=N/NC(=O)c2cccc([N+](=O)[O-])c2)cc1O	none (no result: UCH37 inh)
COc1ccc(S(=O)(=O)N(C)C[C@H]2Oc3c(NC(=O)CCC(F)(F)F)cccc3C(=O)N([C@H](C)CO)C[C@@H]2C)cc1	GRIN3A LBD mod 10
Nc1ccccc1SCCS(=O)(=O)c1ccc(Cl)cc1	PAFAH1B2 FP inh 28.0
c1ccc(-c2csc3ncnc(N4CCc5ccccc5C4)c23)cc1	GRIN3A LBD mod 13
CCc1ccc(S(=O)(=O)Nc2cc3c(cc2N2CCOCC2)n(C)c(=O)c(=O)n3C)cc1	PAFAH1B2 FP inh 26.1
CCOc1ncccc1C(=O)OCC(=O)Nc1ccc(C(C)C)cc1	PAFAH2 inh 51.4, pPAFAH FP inh 29.8
O=C(O)CC(NC(=O)c1ccccc1NC(=O)c1ccccc1)C(=O)O (centres undefined)	GRIN3A LBD mod 28
Cc1cc(NC(=O)c2ccc3c(c2)OCCO3)ccc1NC(=O)c1cc2ccccc2o1	GRIN3A LBD mod 14.7
COc1cccc(NC(=O)Nc2ccccc2Br)c1	none
CC(C)(C)c1ccc(C(=O)NCCC(=O)N2CCN(c3ncccn3)CC2)cc1	PAFAH1B2 FP inh 30
N#CC(C#N)=C1C=C2C=C(N3CCCCCC3)CCC2CC1 (centres undefined)	none (no result: pPAFAH FP inh)
COc1ccc(-c2csc3ncnc(N4CCN(c5cccc(OC)c5)CC4)c23)cc1	none
CC(=NNC(=O)c1c(Cl)c(C)nn1C)c1cccc(NC(=O)COc2ccccc2)c1	none (no result: PAFAH1B2 FP inh, PAFAH1B3 FP inh, GRIN3A LBD mod, PAFAH2 inh, pPAFAH FP inh)
CNc1nc2ccccc2n1/N=C/c1cccc(OC)c1OC	GRIN3A LBD mod 32 (no result: UCH37 inh)
Nc1nonc1-n1nnc(C(=O)NN=Cc2ccoc2)c1-c1ccccc1	none (no result: PAFAH1B2 FP inh, PAFAH1B3 FP inh, GRIN3A LBD mod, PAFAH2 inh, pPAFAH FP inh)
